pIC50: −log10 of the molar value.
Experiments:
Type in all cases: cell-based
[1] = target: T1, Neuronal acetylcholine receptor subunit alpha-7 (Homo sapiens, UniProt P36544); test: (§1) Antagonist activity at human alpha7 nAChR expressed in Xenopus laevis oocytes assessed as inhibition of ACh-induced inward current at -60 mV holding potential preincubated for 1 min followed by ACh addition by two-microelectrode voltage clamp assay
Method in brief: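 Oocytes expressing human α7 mRNA were clamped at −60 mV on an automated TEVC rig, using electrodes of 50–60 MΩ filled with 1 M KCl/1 M ammonium acetate. The bath was OR2 (88 mM NaCl, 1 mM MgCl₂, 5 mM Hepes, pH 7.6). ACh 100 μM was applied three times with 4 min washes between. Each oocyte then got a 1 min compound preincubation followed by 100 μM ACh plus the same compound concentration. IC50 came from a Hill fit of the fractional current.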

[2] = target: T1, Neuronal acetylcholine receptor subunit alpha-7; test: as §1, with “assay relative to 2-(2-(2-(2-(4-(5-(1-methylpyrrolidin-2-yl)pyridin-3-yl)-1H-1,2,3-triazol-1-yl)ethoxy)ethoxy)ethoxy)ethanol” for “assay”
[3] = target: T1, Neuronal acetylcholine receptor subunit alpha-7; test: Antagonist activity at human alpha7 nAChR expressed in Xenopus laevis oocytes assessed as inhibition of ACh-induced inward current at -60 mV holding potential preincubated for 1 min followed by ACh addition by two-microelectrode voltage clamp assay relative to cyclodextrin reference compound
Method in brief: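 Human α7 mRNA expressed in Xenopus oocytes; automated two-electrode voltage clamp at -60 mV holding, electrodes filled with 1 M KCl/1 M ammonium acetate; OR2 buffer (88 mM NaCl, 1 mM MgCl2, 5 mM Hepes, pH 7.6). Three 100 μM ACh applications spaced by 4 min washes; 1 min compound preincubation, then 100 μM ACh plus compound. IC50 from fit F = 1/[1+([X]/IC50)^nH].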

T1 sequence (P36544 whole entry): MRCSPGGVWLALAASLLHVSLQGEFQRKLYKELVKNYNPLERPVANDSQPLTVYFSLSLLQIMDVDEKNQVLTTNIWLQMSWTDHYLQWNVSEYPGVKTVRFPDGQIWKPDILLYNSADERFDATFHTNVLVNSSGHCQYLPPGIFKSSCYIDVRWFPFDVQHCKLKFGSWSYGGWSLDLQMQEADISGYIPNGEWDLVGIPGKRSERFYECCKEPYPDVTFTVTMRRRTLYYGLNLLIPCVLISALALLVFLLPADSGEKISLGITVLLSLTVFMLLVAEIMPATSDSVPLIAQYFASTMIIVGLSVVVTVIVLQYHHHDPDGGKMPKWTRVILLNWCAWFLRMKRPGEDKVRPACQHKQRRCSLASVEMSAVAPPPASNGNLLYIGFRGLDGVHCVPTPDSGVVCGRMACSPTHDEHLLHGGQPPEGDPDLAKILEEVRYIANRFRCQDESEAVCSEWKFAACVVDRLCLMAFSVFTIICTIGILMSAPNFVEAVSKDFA

fold change (FC) [3] | SMILES | pIC50 [1] | inhibition [1] | fold change (FC) [2]
 | CN1CCCC1c1cncc(-c2cn(CCOCCOCCOCCOCCOCCOCCOCCOCCOCCOCCOCCn3cc(-c4cncc(C5CCCN5C)c4)nn3)nn2)c1 (configuration not stated) | 3.52 | Dose-dependent effect | 0.32
 | CN1CCCC1c1cncc(-c2cn(CCOCCOCCOCCn3cc(-c4cncc(C5CCCN5C)c4)nn3)nn2)c1 (configuration not stated) | 4.92 | Dose-dependent effect | 8.1
0.14 | CN1CCCC1c1cncc(-c2cn(C[C@H]3O[C@@H]4O[C@H]5[C@H](O)[C@@H](O)[C@@H](O[C@H]6[C@H](O)[C@@H](O)[C@@H](O[C@H]7[C@H](O)[C@@H](O)[C@@H](O[C@H]8[C@H](O)[C@@H](O)[C@@H](O[C@H]9[C@H](O)[C@@H](O)[C@@H](O[C@H]%10[C@H](O)[C@@H](O)[C@@H](O[C@H]3[C@H](O)[C@H]4O)O[C@@H]%10Cn3cc(-c4cncc(C%10CCCN%10C)c4)nn3)O[C@@H]9Cn3cc(-c4cncc(C9CCCN9C)c4)nn3)O[C@@H]8Cn3cc(-c4cncc(C8CCCN8C)c4)nn3)O[C@@H]7Cn3cc(-c4cncc(C7CCCN7C)c4)nn3)O[C@@H]6Cn3cc(-c4cncc(C6CCCN6C)c4)nn3)O[C@@H]5Cn3cc(-c4cncc(C5CCCN5C)c4)nn3)nn2)c1 (some centres not stated) | 3.71 | Dose-dependent effect | 
 | CN1CCCC1c1cncc(-c2cn(CCOCCOCCOCCOCCOCCOCCOCCOCCOCCOCCOCCOCCOCCOCCOCCOCCOCCOCCOCCn3cc(-c4cncc(C5CCCN5C)c4)nn3)nn2)c1 (configuration not stated) | 3.80 | Dose-dependent effect | 0.61
 | CN1CCCC1c1cncc(-c2cn(CCOCCOCCOCCOCCOCCOCCOCCn3cc(-c4cncc(C5CCCN5C)c4)nn3)nn2)c1 (configuration not stated) | 3.21 | Dose-dependent effect | 0.16
 | CN1CCCC1c1cncc(-c2cn(CCOCCOCCOCCOCCOCCOCCOCCOCCOCCOCCOCCOCCOCCOCCOCCOCCOCCOCCOCCOCCOCCOCCOCCOCCOCCOCCOCCn3cc(-c4cncc(C5CCCN5C)c4)nn3)nn2)c1 (configuration not stated) | 4.68 | Dose-dependent effect | 4.6
 | CN1CCCC1c1cncc(-c2cn(C[C@H]3O[C@@H]4O[C@H]5[C@H](O)[C@@H](O)[C@@H](O[C@H]6[C@H](O)[C@@H](O)[C@@H](O[C@H]7[C@H](O)[C@@H](O)[C@@H](O[C@H]8[C@H](O)[C@@H](O)[C@@H](O[C@H]9[C@H](O)[C@@H](O)[C@@H](O[C@H]%10[C@H](O)[C@@H](O)[C@@H](O[C@H]3[C@H](O)[C@H]4O)O[C@@H]%10CO)O[C@@H]9CO)O[C@@H]8CO)O[C@@H]7CO)O[C@@H]6CO)O[C@@H]5CO)nn2)c1 (some centres not stated) | 4.25 | Dose-dependent effect | 
 | CN1CCCC1c1cncc(-c2cn(CCOCCOCCOCCO)nn2)c1 (configuration not stated) | 3.71 | Dose-dependent effect | 

Source: ChEMBL document CHEMBL4330154, “Di- and heptavalent nicotinic analogues to interfere with α7 nicotinic acetylcholine receptors” (Bioorg Med Chem, 2019)
